Key:
[1] = Cytotoxicity against mouse +SA cells after 24 hrs by MTT assay; format: functional, cell-based; conditions: +SA cell
In short: (§1)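 Compounds dissolved in DMSO, conjugated overnight to 10% BSA at 37 °C, tested at 0–40 µM, final DMSO <0.1%. +SA cells seeded at 5 × 10⁴/well or CL-S1 at 1 × 10⁵/well (six wells/group), grown 3 days (~70% confluent), then treated 24 h. MTT 0.42 mg/mL, 4 h at 37 °C; crystals dissolved in isopropanol, read at 570 nm. Cell number from standard curve; IC50 by linear regression.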

[2] = test system: MDA-MB-231; assay: Antimigratory activity against human MDA-MB-231 at 5 uM after 24 hrs by wound-healing assay; format: functional; conditions: MDA-MB-231, 24 h
In short: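 MDA-MB-231 grown in RPMI 1640 with 10 mM HEPES, 4 mM L-glutamine, 10% FBS, 5% CO2, 37 °C. Confluent (>95%) monolayers scratched with pipette tip, washed with PBS, then given compound in DMSO at 5 µM (DMSO vehicle control), in triplicate. After 24 h under serum starvation, cells fixed and Diff Quick stained. Migrated cells counted in ≥3 random 400× fields, mean ± SEM.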

[3] = Cytotoxicity against mouse CL-S1 cells assessed as cell viability after 24 hrs by MTT assay; format: cell-based; conditions: cl-s1, 24 h; in short: as §1
[4] = Stability of the compound in rat plasma after 4 hrs by HPLC method relative to zero time concentration; format: ADME, cell-free; conditions: read-out: Stability
In short: (§2)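 50 µg/mL compound dissolved in rat plasma in amber vials and incubated at 37 °C. Samples taken at 0, 0.5, 1, 2, 4, 6 and 24 h, mixed with 100 µL methanol, centrifuged 14,000 rpm for 10 min. Supernatant analysed by HPLC with UV at 295 nm, relative to zero-time concentration.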

[5] = Stability of the compound in rat plasma after 24 hrs by HPLC method relative to zero time concentration; format: ADME, cell-free; conditions: read-out: Stability; in short: as §2
[6] = Solubility of the compound in phosphate buffer at pH 7.4 after up to 24 hrs by HPLC method relative to alpha-tocotrienol; format: physicochemical; conditions: pH 7.4, 24 h
In short: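 About 5.6 mg compound added to 3 mL pH 7.4 phosphate buffer in amber vials and shaken at 25 °C for 24 h. Centrifuged 5000 rpm, 10 min; clear supernatant sampled at 0, 1, 2, 4, 6 and 24 h. Concentration determined by HPLC with UV at 295 nm.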

[7] = Chemical stability of the compound in phosphate buffer at pH 7.4 after 24 hrs by HPLC method relative to zero time concentration; format: physicochemical
In short: (§3)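 500 µg/mL compound dissolved in pH 7.4 phosphate buffer in amber vials and kept at 37 °C. Samples taken at 0, 0.5, 1, 2, 4, 6 and 24 h, mixed with equal volume methanol, analysed by HPLC with UV at 295 nm. Amount expressed relative to the zero-time concentration.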

[8] = Chemical stability of the compound in phosphate buffer at pH 7.4 after 1 hr by HPLC method relative to zero time concentration; format: physicochemical; conditions: pH 7.4, 1 h; in short: as §3

Structure (SMILES)	IC50 [1] [µM]	inhibition at 5 µM [2] [%]	further results
CC(C)=CCC/C(C)=C/CC/C(C)=C/CC[C@]1(C)CCc2c(C)c(OC(=O)c3ccc(C(=O)O)cc3C(=O)O)c(C)c(C)c2O1	1.5	50	
CC(C)=CCC/C(C)=C/CC/C(C)=C/CC[C@]1(C)CCc2cc(OC(=O)c3ccc(C(=O)O)cc3C(=O)O)c(C)c(C)c2O1	0.62		
CC(C)=CCC/C(C)=C/CC/C(C)=C/CC[C@]1(C)CCc2c(C)c(OC(=O)c3cc(C(=O)O)ccc3C(=O)O)c(C)c(C)c2O1	1.46	50	
CC(C)=CCC/C(C)=C/CC/C(C)=C/CC[C@]1(C)CCc2cc(OC(=O)c3cc(C(=O)O)ccc3C(=O)O)c(C)c(C)c2O1	1.44		
CC(C)=CCC/C(C)=C/CC/C(C)=C/CC[C@]1(C)CCc2cc(OC(=O)c3cc(C(=O)O)ccc3C(=O)O)cc(C)c2O1	1.5	50	
CC(=O)Oc1cc(C(=O)Oc2cc3c(c(C)c2C)O[C@](C)(CC/C=C(\C)CC/C=C(\C)CCC=C(C)C)CC3)cc(OC(C)=O)c1OC(C)=O	1.72		
CC(=O)Oc1ccc(/C=C/C(=O)Oc2cc3c(c(C)c2C)O[C@](C)(CC/C=C(\C)CC/C=C(\C)CCC=C(C)C)CC3)cc1OC(C)=O	> 40		Activity [3]: Non-toxic
CC(C)=CCC/C(C)=C/CC/C(C)=C/CC[C@]1(C)CCc2c(C)c(OC(=O)/C=C\C(=O)O)c(C)c(C)c2O1	0.52	50	remaining at 4 h [4]: 81%; remaining at 24 h [5]: 43%; fold change (FC) [6]: 1000; remaining at 24 h ([7]; phosphate buffer, pH 7.4, read-out: Stability): 100%
CC(C)=CCC/C(C)=C/CC/C(C)=C/CC[C@]1(C)CCc2cc(OC(=O)/C=C\C(=O)O)c(C)c(C)c2O1	2.3	50	
CC(C)=CCC/C(C)=C/CC/C(C)=C/CC[C@]1(C)CCc2cc(OC(=O)/C=C\C(=O)O)cc(C)c2O1	0.87		
CC(C)=CCC/C(C)=C/CC/C(C)=C/CC[C@]1(C)CCc2cc(OC(=O)CC(C)CC(=O)O)c(C)c(C)c2O1 (stereo not given in full)	19.2		Activity [3]: Non-toxic
CC(C)=CCC/C(C)=C/CC/C(C)=C/CC[C@]1(C)CCc2cc(OC(=O)c3ccccc3)c(C)c(C)c2O1	6.55	50	Activity [3]: Non-toxic
CC(C)=CCC/C(C)=C/CC/C(C)=C/CC[C@]1(C)CCc2c(C)c(O)c(C)c(C)c2O1 [ALPHA-TOCOTRIENOL]	5		Stability ([7]; buffer, pH 7.4, 24 h): Unstable; Stability [8]: Unstable
CC(C)=CCC/C(C)=C/CC/C(C)=C/CC[C@]1(C)CCc2cc(O)cc(C)c2O1 [DELTA-TOCOTRIENOL]	3		
CC(C)=CCC/C(C)=C/CC/C(C)=C/CC[C@]1(C)CCc2cc(O)c(C)c(C)c2O1 [GAMMA-TOCOTRIENOL]	4		

— ChEMBL document CHEMBL1275356, “Redox-silent tocotrienol esters as breast cancer proliferation and migration inhibitors” (Bioorg Med Chem, 2010)
